Results: the array DNA melting data of Ke et al. (doi:10.1101/2024.01.08.574731)

Columns and labels:
[1] = folding enthalpy; higher = less favourable; fluorescence melt of hairpins on a sequencing array, two-state fit; conditions: sodium 0.088 M
In short: (§1)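 Two-state fits, bootstrapped, provided melting temperature and folding enthalpy from Cy3 fluorescence normalised to pre-quench Cy3 and to control constructs. Library hairpins with annealed Cy3 and quencher oligos were imaged on a sequenced MiSeq flow cell in 50 mM Na-HEPES pH 8.0, 25 mM NaCl, at 2.5 °C intervals up to 60 °C. Four replicates were combined with inverse-variance weighting. A 9.35 °C upward shift was applied to fitted temperatures to match UV melts.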

[2] = melting temperature; fluorescence melt of hairpins on a sequencing array, two-state fit, raised by 9.35 °C to match UV melts; conditions: sodium 0.088 M
In short: as §1

GCGTTCCACGC ((((...))))
folding enthalpy [1]: -106 kJ/mol
Tm [2]: 59.7 °C

GCCGACGAAAGTCTAGGC ((((((....)))..)))
folding enthalpy [1]: -143 kJ/mol
Tm [2]: 52.7 °C

GCATCCGGAAACAGATGC (((((.(....).)))))
folding enthalpy [1]: -154 kJ/mol
Tm [2]: 45 °C

GGGATCGGAAACGGTTCC ((.(.((....)).).))
folding enthalpy [1]: -149 kJ/mol
Tm [2]: 40.9 °C

GAATACCGAAAGGTGTTC (((.(((....))).)))
folding enthalpy [1]: -169 kJ/mol
Tm [2]: 51.2 °C

GATCCTCTTTAGGATC ((((((....))))))
folding enthalpy [1]: -195 kJ/mol
Tm [2]: 52 °C

GATCGGTGAGCCGATC ((((((....))))))
folding enthalpy [1]: -203 kJ/mol
Tm [2]: 60.8 °C

GCAATAGGAAACTATCGC ((.((((....)))).))
folding enthalpy [1]: -77.7 kJ/mol
Tm [2]: 33.9 °C

GACTACGAAAGTACAGTC ((((((....)))..)))
folding enthalpy [1]: -76.7 kJ/mol
Tm [2]: 34 °C

GACCTGCGAAAGCATGTC (((.(((....))).)))
folding enthalpy [1]: -119 kJ/mol
Tm [2]: 49.9 °C

GACAACGAAAGTTCGGTC ((((((....)))..)))
folding enthalpy [1]: -74.1 kJ/mol
Tm [2]: 30.7 °C

GTAGACGGAAACGCCTAC ((((.((....)).))))
folding enthalpy [1]: -135 kJ/mol
Tm [2]: 45.3 °C

GATCGCTTGGCGATC ((((((...))))))
folding enthalpy [1]: -173 kJ/mol
Tm [2]: 68.8 °C

GCTCGATCGAAAGATAGC (((..(((....))))))
folding enthalpy [1]: -49 kJ/mol
Tm [2]: 28.1 °C

GATCGGCTACCCGATC ((((((....))))))
folding enthalpy [1]: -172 kJ/mol
Tm [2]: 54.9 °C

GTGAGCGAAAGCTCTCAC ((((((....)))..)))
folding enthalpy [1]: -42 kJ/mol
Tm [2]: 40.6 °C

GATCGGCACCCGATC ((((((...))))))
folding enthalpy [1]: -150 kJ/mol
Tm [2]: 55 °C

GGGAAGGGAAACTTTCCC (((((.(....).)))))
folding enthalpy [1]: -109 kJ/mol
Tm [2]: 45.5 °C

GTGCTCACGAAAGTGCAC (((..(((....))))))
folding enthalpy [1]: -83.1 kJ/mol
Tm [2]: 48.3 °C

GCACGACGAAAGTCATGC (((.(((....))).)))
folding enthalpy [1]: -153 kJ/mol
Tm [2]: 52.6 °C

GCTTACGAAAGTAGGAGC ((((((....)))..)))
folding enthalpy [1]: -106 kJ/mol
Tm [2]: 35 °C

CGCGCGGAAACGCCGGCG ((((((....)))..)))
folding enthalpy [1]: -93.1 kJ/mol
Tm [2]: 54.3 °C

GCCGGCGAAAGCCTGGGC ((((((....)))..)))
folding enthalpy [1]: -103 kJ/mol
Tm [2]: 60 °C

GTGTATGAAAATACAC ((((((....))))))
folding enthalpy [1]: -151 kJ/mol
Tm [2]: 52.5 °C

GTTCGTGGAAACGTGAAC ((((..(....)..))))
folding enthalpy [1]: -64.2 kJ/mol
Tm [2]: 34.8 °C

GCATGGCGAAAGCTATGC ((((.((....)).))))
folding enthalpy [1]: -158 kJ/mol
Tm [2]: 66.6 °C

GGGCAGCGAAAGCTCCCC (((.(((....))).)))
folding enthalpy [1]: -76.5 kJ/mol
Tm [2]: 56.3 °C

GCTAGGCGAAAGCAAAGC (((..((....))..)))
folding enthalpy [1]: -80.3 kJ/mol
Tm [2]: 44.3 °C

GACGTCCGAAAGGAGGTC (((.(((....))).)))
folding enthalpy [1]: -129 kJ/mol
Tm [2]: 58.3 °C

GATCACCCGTGTGATC ((((((....))))))
folding enthalpy [1]: -200 kJ/mol
Tm [2]: 55.5 °C

GCGGTCACCGC ((((...))))
folding enthalpy [1]: -99.5 kJ/mol
Tm [2]: 63 °C

GCGCGGCGAAAGCCTGGC ((..(((....)))..))
folding enthalpy [1]: -64 kJ/mol
Tm [2]: 47.9 °C

GGGTGCGAAAGCATTCCC ((((((....)))..)))
folding enthalpy [1]: -73 kJ/mol
Tm [2]: 46.9 °C

GGTTACGAAAGTACAACC ((((((....)))..)))
folding enthalpy [1]: -79.8 kJ/mol
Tm [2]: 36.1 °C

CGCTCGGAAACGAAGCG ((((((....))).)))
folding enthalpy [1]: -123 kJ/mol
Tm [2]: 53.6 °C

GATCCTACTCAGGATC ((((((....))))))
folding enthalpy [1]: -135 kJ/mol
Tm [2]: 52 °C

GACTCCGGAAACGGAATC ((.((((....)))).))
folding enthalpy [1]: -79.9 kJ/mol
Tm [2]: 36.4 °C

GCTGTTGGAAACAGCAGC ((((.((....)).))))
folding enthalpy [1]: -51.8 kJ/mol
Tm [2]: 63 °C

GTAGTGGGAAACTACTGC (.(((.(....).))).)
folding enthalpy [1]: -120 kJ/mol
Tm [2]: 46 °C

GATCTCCTTTGAGATC ((((((....))))))
folding enthalpy [1]: -166 kJ/mol
Tm [2]: 51.7 °C

GATCTTGCAGAAGATC ((((((....))))))
folding enthalpy [1]: -146 kJ/mol
Tm [2]: 46.8 °C

GCCTAGCGAAAGCTCTGC ((..(((....)))..))
folding enthalpy [1]: -48.9 kJ/mol
Tm [2]: 34.3 °C

GGTTACGAAAGTAAGACC ((((((....)))..)))
folding enthalpy [1]: -62.9 kJ/mol
Tm [2]: 34.5 °C

GACCGCGAAAGCGCGTC ((((((....))).)))
folding enthalpy [1]: -87.9 kJ/mol
Tm [2]: 63.1 °C

GTTTCCGGAAACGGAGAC ((.((((....)))).))
folding enthalpy [1]: -84.5 kJ/mol
Tm [2]: 47.6 °C

GTGGCTACGAAAGTACAC (((..(((....))))))
folding enthalpy [1]: -47.4 kJ/mol
Tm [2]: 32.9 °C

GCTTTACGAAAGTATAGC (((.(((....))).)))
folding enthalpy [1]: -143 kJ/mol
Tm [2]: 47 °C

GGACTCGAAAGAGCTCC ((((((....))).)))
folding enthalpy [1]: -109 kJ/mol
Tm [2]: 45 °C

GCTAAGCGAAAGCTGTGC ((..(((....)))..))
folding enthalpy [1]: -75.9 kJ/mol
Tm [2]: 48.6 °C

GATCTCAAGTGAGATC ((((((....))))))
folding enthalpy [1]: -144 kJ/mol
Tm [2]: 51.5 °C

GCGAGGCGAAAGCCCTGC ((..(((....)))..))
folding enthalpy [1]: -49.7 kJ/mol
Tm [2]: 57.6 °C

GATCGCCCTTGCGATC ((((((....))))))
folding enthalpy [1]: -125 kJ/mol
Tm [2]: 66.9 °C

GGCTAGCGAAAGCTGCC (((.(((....))))))
folding enthalpy [1]: -95 kJ/mol
Tm [2]: 64.3 °C

GTTTCAGGAAACTGAAAC (((((((....)))))))
folding enthalpy [1]: -188 kJ/mol
Tm [2]: 55.3 °C

GTAACAGCGAAAGCTTAC (((..(((....))))))
folding enthalpy [1]: -45.4 kJ/mol
Tm [2]: 28.6 °C

GCCTAAGGAAACTTGGGC (((.(((....))).)))
folding enthalpy [1]: -155 kJ/mol
Tm [2]: 48.9 °C

CGAGCGGAAACGCGTCG ((((((....))).)))
folding enthalpy [1]: -55.2 kJ/mol
Tm [2]: 53.6 °C

GCCCACCCGAAAGGGGGC (((..(((....))))))
folding enthalpy [1]: -73.5 kJ/mol
Tm [2]: 58.4 °C

GTTTTCCGAAAGGACAAC (((.(((....))).)))
folding enthalpy [1]: -108 kJ/mol
Tm [2]: 41.7 °C

GATCTTCGGAAAGATC ((((((....))))))
folding enthalpy [1]: -122 kJ/mol
Tm [2]: 38.9 °C

GAATCCGAAAGGACTTC ((((((....))).)))
folding enthalpy [1]: -81.3 kJ/mol
Tm [2]: 35.8 °C

GATCGGTCTACCGATC ((((((....))))))
folding enthalpy [1]: -164 kJ/mol
Tm [2]: 62.3 °C

GCTTGTCGAAAGACCAGC (((.(((....))).)))
folding enthalpy [1]: -112 kJ/mol
Tm [2]: 47.9 °C

GCGCTCGAAAGAGCTCGC ((((((....)))..)))
folding enthalpy [1]: -60.2 kJ/mol
Tm [2]: 47.8 °C

GCCGGGCGAAAGCGGGGC (((..((....))..)))
folding enthalpy [1]: -96 kJ/mol
Tm [2]: 63.3 °C

GTGTGCGAAAGCATACAC ((((((....)))..)))
folding enthalpy [1]: -76.3 kJ/mol
Tm [2]: 53.1 °C

GTGGCAGGAAACTGCCGC (.(((((....))))).)
folding enthalpy [1]: -76.6 kJ/mol
Tm [2]: 61.1 °C

GGATCCGGAAACAGATCC (((((.(....).)))))
folding enthalpy [1]: -139 kJ/mol
Tm [2]: 41.6 °C

GATACAGGAAACTGTATC (((((((....)))))))
folding enthalpy [1]: -180 kJ/mol
Tm [2]: 54 °C
